Laboratory results published in ChEMBL document CHEMBL1159337, “Antitumor agents. 221.1 buceracidins A and B, two new flavanones from Bucida buceras” (J Nat Prod, 2003).
In brackets after ≈: the same amount, converted by molar mass.

How the values were obtained:
KB [1] = assay: Cytotoxicity against human KB cells after 3 days by SRB assay; type: functional, cell-based; conditions: 72 h
In short: (§1)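 Stock cultures were kept in RPMI-1640 with 25 mM HEPES, 0.25% sodium bicarbonate, 10% FBS and 100 µg/mL kanamycin. Freshly trypsinized cells were seeded at 1500-7500 per well with compounds diluted from DMSO stock and cultured 3 days. Cells were fixed with cold 50% TCA, stained with 0.4% SRB, and the solubilized dye was read at 562 nm. IC50 was the concentration giving a 50% absorbance reduction versus untreated cells.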

[2] = Cytotoxicity against human KBVIN cells after 3 days by SRB assay; type: functional, cell-based; conditions: 72 h; in short: as §1
A549 = assay: Cytotoxicity against human A549 cells after 3 days by SRB assay; type: functional, cell-based; conditions: A549, 72 h; in short: as §1
1A9 = assay: Cytotoxicity against human 1A9 cells after 3 days by SRB assay; type: functional, cell-based; conditions: 1A9, 72 h; in short: as §1
HCT-8 = assay: Cytotoxicity against human HCT8 cells after 3 days by SRB assay; type: functional, cell-based; conditions: HCT-8, 72 h; in short: as §1
MCF7 = assay: Cytotoxicity against human MCF7 cells after 3 days by SRB assay; type: functional, cell-based; conditions: MCF7, 72 h; in short: as §1
PC-3 = assay: Cytotoxicity against human PC3 cells after 3 days by SRB assay; type: functional, cell-based; conditions: PC-3, 72 h; in short: as §1
[3] = Cytotoxicity against human U87MG cells after 3 days by SRB assay; type: functional, cell-based, U-87MG ATCC; conditions: U-87 MG, 72 h; in short: as §1
SK-MEL-2 = assay: Cytotoxicity against human SK-MEL-2 cells after 3 days by SRB assay; type: functional, cell-based; conditions: SK-MEL-2, 72 h; in short: as §1
KB [4] = assay: Cytotoxicity against human KB cells at 10 ug/ml after 3 days by SRB assay; type: functional; conditions: 72 h

Compound	IC50 (KB [1]) [µg/mL]	IC50 [2] [µg/mL]	IC50 (A549) [µg/mL]	IC50 (1A9) [µg/mL]	IC50 (HCT-8) [µg/mL]	IC50 (MCF7) [µg/mL]	IC50 (PC-3) [µg/mL]	IC50 [3] [µg/mL]	IC50 (SK-MEL-2) [µg/mL]	inhibition at 10 µg/mL (KB [4]) [%]
CC(C)=CCc1c2c(c(O)c3c1O[C@H](c1ccccc1O)[C@@H](O)C3=O)C=CC(C)(C)O2	16.5 (≈ 39.1 µM)	13.3 (≈ 31.5 µM)	13.5 (≈ 32 µM)	15 (≈ 35.5 µM)	12.1 (≈ 28.6 µM)	12.8 (≈ 30.3 µM)	15.4 (≈ 36.5 µM)	14.8 (≈ 35 µM)	14.8 (≈ 35 µM)	–
CO[C@H]1C(=O)c2c(O)c3c(c(CC=C(C)C)c2O[C@@H]1c1ccccc1O)OC(C)(C)C=C3	6.5 (≈ 14.9 µM)	7 (≈ 16 µM)	7.6 (≈ 17.4 µM)	7.8 (≈ 17.9 µM)	7.2 (≈ 16.5 µM)	7 (≈ 16 µM)	8.4 (≈ 19.2 µM)	8.6 (≈ 19.7 µM)	7.8 (≈ 17.9 µM)	–
CO[C@H]1C(=O)c2c(cc3c(c2O)C=CC(C)(C)O3)O[C@@H]1c1ccccc1O [BUCERACIDIN A]	> 10	15 (≈ 40.7 µM)	14.1 (≈ 38.3 µM)	14.9 (≈ 40.4 µM)	15.5 (≈ 42.1 µM)	13.6 (≈ 36.9 µM)	16.3 (≈ 44.2 µM)	16.1 (≈ 43.7 µM)	15.6 (≈ 42.3 µM)	31
CC1(C)C=Cc2c(cc3c(c2O)C(=O)C[C@@H](c2ccccc2O)O3)O1 [BUCERACIDIN B]	9.5 (≈ 28.1 µM)	9.5 (≈ 28.1 µM)	9.9 (≈ 29.3 µM)	11.5 (≈ 34 µM)	12.8 (≈ 37.8 µM)	9.3 (≈ 27.5 µM)	13 (≈ 38.4 µM)	14.2 (≈ 42 µM)	14 (≈ 41.4 µM)	–
CC(C)=CCc1c2c(c(O)c3c1O[C@H](c1ccccc1O)CC3=O)C=CC(C)(C)O2 [MINIMIFLORIN]	7.3 (≈ 18 µM)	7.7 (≈ 18.9 µM)	8 (≈ 19.7 µM)	7.6 (≈ 18.7 µM)	7.2 (≈ 17.7 µM)	7.5 (≈ 18.5 µM)	9.8 (≈ 24.1 µM)	11 (≈ 27.1 µM)	9 (≈ 22.1 µM)	–
CC(C)=CCc1c2c(c(O)c3c1O[C@H](c1ccccc1)[C@@H](O)C3=O)C=CC(C)(C)O2 [MUNDULINOL]	8.5 (≈ 20.9 µM)	7.5 (≈ 18.5 µM)	7.5 (≈ 18.5 µM)	8.2 (≈ 20.2 µM)	7 (≈ 17.2 µM)	7.5 (≈ 18.5 µM)	9.3 (≈ 22.9 µM)	13 (≈ 32 µM)	8.5 (≈ 20.9 µM)	–
